Compounds with a hit are over-represented: about 5.7% of the library has one in this group of screens.
T cruzi inh – T. cruzi replication inhibition; T. cruzi beta-gal in NIH3T3, luminescence, 90 h; inhibition, % (concentration not given with the values); 1.4% of 300,000 active; AID 1885;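 active means mean inhibition across valid replicates above about 55%, limit read from the data; inconclusive means mean below that limit but half or more replicates reach it; inactive means mean below it, under half of replicates reach it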;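 further: signal also drops with host cell toxicity which is not excluded here; higher percent means less beta-gal luminescence so fewer parasites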
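Assay system: NIH/3T3 fibroblasts plus reporter T. cruzi. Amount: NIH/3T3 cells, 5,000 per well. Buffer or medium: DMEM, 2% fetal bovine serum. Doses: compound pinned at 50 nL/well, DMSO. Schedule: ≥90 h infection period, 3 h prior cell attachment. Signal: luminescent β-galactosidase signal after 60 min lysis. Read-out: parasite load inhibition, %.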
Mdm2-MdmX inh – inhibitors of human Mdm2/MdmX interaction | SaOS-2 split-luciferase Mdm2/MdmX complementation, luminescence | inhibition, % at 8 µM | 3% of 330,000 active | AID 485346;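 active means inhibition of at least 50% at 8 µM in the primary screen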
Target sequence (O15151 whole entry, looked up): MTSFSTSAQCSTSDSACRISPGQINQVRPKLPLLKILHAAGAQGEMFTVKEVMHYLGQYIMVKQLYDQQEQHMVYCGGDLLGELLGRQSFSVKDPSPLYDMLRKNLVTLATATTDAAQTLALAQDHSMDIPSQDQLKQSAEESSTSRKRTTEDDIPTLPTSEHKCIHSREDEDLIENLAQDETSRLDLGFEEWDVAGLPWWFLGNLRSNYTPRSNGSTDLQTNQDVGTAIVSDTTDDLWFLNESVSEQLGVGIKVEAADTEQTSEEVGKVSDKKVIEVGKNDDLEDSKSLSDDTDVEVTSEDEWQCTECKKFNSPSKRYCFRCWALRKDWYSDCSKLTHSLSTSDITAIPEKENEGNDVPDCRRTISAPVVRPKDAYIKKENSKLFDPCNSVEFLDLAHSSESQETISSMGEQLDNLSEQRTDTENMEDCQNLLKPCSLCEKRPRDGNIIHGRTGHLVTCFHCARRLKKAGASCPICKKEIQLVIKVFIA
Target sequence (Q00987 whole entry, looked up): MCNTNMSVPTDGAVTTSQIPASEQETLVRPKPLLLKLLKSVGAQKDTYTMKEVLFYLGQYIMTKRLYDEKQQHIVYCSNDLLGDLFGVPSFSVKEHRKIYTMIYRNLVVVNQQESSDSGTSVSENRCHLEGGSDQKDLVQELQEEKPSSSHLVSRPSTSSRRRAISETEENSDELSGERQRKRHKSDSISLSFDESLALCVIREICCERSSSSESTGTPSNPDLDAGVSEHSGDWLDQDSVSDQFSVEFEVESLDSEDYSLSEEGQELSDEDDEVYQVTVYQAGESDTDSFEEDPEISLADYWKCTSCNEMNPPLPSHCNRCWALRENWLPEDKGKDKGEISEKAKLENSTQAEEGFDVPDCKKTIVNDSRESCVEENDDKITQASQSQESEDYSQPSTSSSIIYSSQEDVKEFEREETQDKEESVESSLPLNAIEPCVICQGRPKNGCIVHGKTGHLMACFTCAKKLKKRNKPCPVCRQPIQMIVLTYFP
SKKanGAS inh – blocks kanamycin growth of S. pyogenes SKKanGAS strain | BacTiter-Glo, 6 h | inhibition, % at 7.5 µM | 1.3% of 300,000 active;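 active means mean replicate score, as percent of positive control median, at least 50; inconclusive means mean below 50 but one replicate at or above 50; inactive means mean and every replicate below 50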;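 further: strain carries kanamycin resistance gene driven by streptokinase promoter and grows in 40 µg/ml kanamycin; loss of luminescence reflects streptokinase promoter inhibition or plain growth inhibition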
Calb FLC – affects C. albicans growth with fluconazole; C. albicans CaCi-2 + fluconazole, Alamar Blue growth, 48 h; growth inhibition, % (test concentration not listed); 0.57% of 300,000 active;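 active means growth inhibition above about 58% in most replicates, limit read from the data, passing the limit was not always enough; inconclusive means exactly half the replicates above a set limit; inactive means most replicates below a set limit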;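 further: all wells also contain fluconazole at 8 µg/ml as a sub-toxic cotreatment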
Beta apoptosis – blocks beta cell apoptosis. INS-1E cytokine-induced death, ATP luminescence, 48 h; percent of positive-control rescue, neutral wells zero. protection from apoptosis, % (no concentration beside the values). 0.8% of 300,000 active. AID 435005;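 active means Every replicate reaches about 75%, or at least half do and their mean reaches it too, limit read from the data; inconclusive means At least half of replicates reach the limit but their mean does not; inactive means Under half of replicates reach the limit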;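 further: higher means more ATP so stronger rescue from cytokine killing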
CSC inhib – blocks cancer stem cells; cancer stem cell-like cells viability, luminescence; inhibition, % at 7.5 µM; 1.1% of 300,000 active; AID 2717; in the data active means inhibition above about 75%; inconclusive means no clear call, values can overlap the other calls; tested in HMLE shEcad cells
Numbers stand for hits; – = inactive; ? = inconclusive; · = not tested or not shown; + = active, no number.

SMILES | T cruzi inh | Mdm2-MdmX inh | SKKanGAS inh | Calb FLC | Beta apoptosis | CSC inhib
CCOc1cc(N2CCOCC2)c(OCC)cc1NC(=O)COc1ncnc2ccccc12 | – | – | – | – | – | –
COc1cc2c(cc1OC)CN(c1nc(-c3cccnc3)nc3ccccc13)CC2 | 55.2 | – | – | – | – | –
O=C(CCc1ccc(S(=O)(=O)N2CCOCC2)cc1)OCC(=O)c1ccccc1 | · | – | · | · | – | –
CC1(c2nnc(-c3cccc(Cl)c3)o2)CC(c2cccc([N+](=O)[O-])c2)=NO1 (stereo not given) | – | – | – | – | – | –
N#Cc1ccc(-c2csc(NNC(=O)c3ccccc3)n2)cc1 | · | – | – | – | 79.0 | –
c1ccc(-c2onc(-c3ccco3)c2-c2ccc3[nH]ccc3c2)cc1 | – | – | ? | – | – | 119.8
CC1CCN(CC(=O)Nc2ccccc2Sc2ccccc2)CC1 | – | – | – | – | – | 117
CN(C)c1ccc(N/C=C/C(=O)c2ccc(F)cc2)cc1 | 59.8 | – | – | – | – | –
Cc1ccc(C)c(C(=O)COC(=O)c2cc(Cl)nc3ccccc23)c1 | – | – | 53.6 | – | – | –
COc1cccc(/C=C2\CCC(C3CCCC3)C2=O)c1OC (stereo not given) | – | – | – | – | – | –
CN1CCC(=C2c3ccccc3CC(=O)c3sccc32)CC1 | – | – | – | · | – | –
Fc1ccc(-n2cc(-c3ccccc3)c3c(=S)nc[nH]c32)cc1 | – | – | 65.5 | – | – | –
Cc1ccc(C(=O)NC(=C(Cl)Cl)S(=O)(=O)c2ccccc2)cc1 | – | – | – | – | – | 98
CCOC(=O)Cc1cc(=O)n(-c2nc3ccccc3s2)[nH]1 | – | – | – | – | – | –
COc1ccc(NC(=O)CSc2nnc(NC(=O)c3ccco3)s2)cc1OC | – | – | – | – | – | –
CN(C)c1ccc(/C=C/c2ccc3ccccc3n2)cc1 | – | · | 75.2 | – | 76.2 | 83.9
CC(=O)N1CCN(C(=O)CCc2cc(C(C)(C)C)c(O)c(C(C)(C)C)c2)CC1 | – | – | – | ? | – | –
CC1(c2ccccc2)NC(=O)N(CC(=O)Nc2ccccc2N2CCCC2)C1=O (stereo not given) | – | – | – | – | – | –
CCOc1ccc(NC(=O)c2sc3nc4n(c(=O)c3c2C)CCC4)cc1 | – | – | – | – | – | –
CCOC(=O)c1ccc(NC(=S)NN2CCN(C)CC2)cc1 | 57.5 | – | – | – | – | –
c1ccc(Nc2cccc(Nc3ccccc3)c2)cc1 | 64.9 | – | – | – | – | –
Cc1ccc(-c2csc(N=C(N)N)n2)c(C)c1 | 60 | – | – | – | – | –
COc1cccc(Nc2ccccc2C(=O)O)c1 | – | – | – | ? | – | –
Cc1ccc(C(=O)NC(=S)NNC(=O)CC#N)cc1 | – | – | – | 109.2 | – | –
Cc1ccc(OC(=O)c2sc3ncn(C)c(=O)c3c2C)cc1 | – | – | 78 | – | – | –
SMILES | T cruzi inh | Mdm2-MdmX inh | SKKanGAS inh | Calb FLC | Beta apoptosis | CSC inhib
O=C(Oc1c(CN2CCOCC2)cc(Cl)c2cccnc12)c1ccccc1 | – | – | – | 117.6 | ? | –
O=C1c2ccccc2C2=Nc3ccccc3SC(c3cccc(F)c3)C12 (stereo not given) | 56.5 | – | 79.0 | – | – | –
COc1ccc(-c2cc(C(=O)NNC(=O)c3csc(N4CCOCC4)n3)c3ccccc3n2)cc1OC | – | – | – | – | – | –
COc1ccc(Cl)cc1NC(=O)CCc1nnc2ccc(N3CCC4(CC3)OCCO4)nn12 | – | – | – | – | – | –
COc1ccc(NC(=O)c2cccc(Cn3cc(Br)c([N+](=O)[O-])n3)c2)c(C)c1 | 68.1 | – | – | – | – | –
COc1ccc(C)cc1N1C(=N)/C(=C2/Nc3ccccc3S2)C(c2ccccc2)C1=O (stereo not given) | · | · | · | · | – | 111.9
C/C(=N\Nc1cccc(Cl)c1)C1(C)N(O)C(C)(C)C(c2ccco2)=[N+]1[O-] (stereo not given) | – | – | – | – | – | 83.8
COc1cccc(-c2nn(-c3ccccc3)cc2CN(C)C(C)c2ccncn2)c1 (stereo not given) | – | – | – | – | – | –
CC(=O)OC1COC(OC2C(O)C(C)OC(OC3C(OC4CCC5(C)C(CCC6(C)C5CC=C5C7CC(C)(C)CCC7(C(=O)O)CCC56C)C4(C)CO)OCC(O)C3O)C2O)C(O)C1OC(C)=O (stereo not given) | · | – | · | · | 107 | –
Cc1cc(=O)oc2cc(NC(=O)c3cc4ccccc4o3)ccc12 | – | – | – | – | – | –
COc1ccc(Cl)cc1NC(=O)C[n+]1cccc(C)c1 | – | – | – | – | – | –
CCN(CC)c1ccc(S(=O)(=O)Nc2cc(Cl)ccc2Cl)cc1NC(=S)NC(=O)C1CCCC1 | – | – | – | – | · | 99.5
O=C(NCCCCc1ccccc1)Nc1ccc(F)cc1 | – | – | ? | – | – | –
O=C(COC(=O)/C=C/c1ccc(OC(F)F)cc1)Nc1cccc(S(=O)(=O)N2CCOCC2)c1 | · | – | · | · | – | –
COCc1nnc(NC(=O)c2ccc(S(=O)(=O)N3CCCCCC3)cc2)o1 | – | – | – | 79.5 | – | –
CCC(CO)Oc1cc(NCc2ccc(C)c(C)c2)c2ncn(C(C)C)c2c1 (stereo not given) | · | – | · | · | 101 | ·
Cc1c(Cl)cccc1NC(=O)CN1CCC(C(O)(c2ccccc2)c2ccccc2)CC1 | 62 | – | – | – | – | –
O=C(Nc1cc([N+](=O)[O-])ccc1O)c1cccc(NC(=O)c2ccco2)c1 | – | – | 53 | ? | – | –
O=C(Nc1nnc(-c2ccc3c(c2)CCCC3)o1)c1c(F)cccc1F | – | – | 94.9 | ? | – | –
COCCCN(C(=O)CC1OC(=O)c2ccccc21)c1c(N)n(Cc2ccccc2)c(=O)[nH]c1=O (stereo not given) | – | – | – | – | – | –
Cc1cc(C)nc(NC(=O)/C=C/c2ccc3c(c2)OCO3)c1 | – | – | – | – | – | 84.5
Cc1ccc2nc(-c3ccncc3)cc(C(=O)NCCc3ccc(F)cc3)c2c1 | 55.9 | – | – | – | – | –
Cn1cccc1/C=N/NC(=O)c1cc(-c2cccs2)nc2ccccc12 | – | – | – | – | – | ·
COc1ccc2nc(SC(C)C(=O)NC3CCCC3)[nH]c2c1 (stereo not given) | · | – | · | · | · | ·
COc1cccc(C(=O)NNC(=O)c2ccc3ccccc3c2O)c1 | – | – | – | 102.1 | – | –
FC(F)(F)c1cc(Nc2ccccc2)nc(-c2ccccn2)n1 | – | – | 77.3 | – | – | –
Cc1nnc2ccc(Oc3ccc(-c4ccccc4)cc3)nn12 | – | – | – | ? | 92 | –
Cc1cc(O)ccc1C1(c2ccc(O)cc2C)OC(=O)c2ccccc21 | – | – | – | – | – | –
CN=c1c([N+](=O)[O-])nn(-c2ccc3c(c2)OCCO3)n1O | 61 | – | – | – | – | –

Screening results: PubChem, several laboratories
